Data taken from ChEMBL document CHEMBL2203243, “Synthesis and biological evaluation of novel benzimidazole derivatives and their binding behavior with bovine serum albumin” (Eur J Med Chem, 2012).
Values after ≈ are worked out from the molar mass of the structure shown.

Columns and labels:
Staphylococcus aureus [1] = assay: Antimicrobial activity against methicillin-resistant Staphylococcus aureus N315 by microbroth dilution method; format: functional
[2] = Lipophilicity, log P of the compound by UV-Vis spectrophotometric method based saturation shake flask assay; format: physicochemical; conditions: octanol/water
Summary of the method: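 Log P measured by the traditional saturation shake-flask partition, with compound quantified by UV-vis spectrophotometry.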

Bacillus subtilis = assay: Antimicrobial activity against Bacillus subtilis by microbroth dilution method; format: functional
Summary of the method: (§1)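 Two-fold serial broth microdilution in 96-well microtest plates, run against four Gram-positive strains, five Gram-negative strains and two fungi.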

Escherichia coli = assay: Antimicrobial activity against Escherichia coli DH52 by microbroth dilution method; format: functional; summary of the method: as §1
Micrococcus luteus = assay: Antimicrobial activity against Micrococcus luteus ATCC 4698 by microbroth dilution method; format: functional; summary of the method: as §1
Pseudomonas aeruginosa = assay: Antimicrobial activity against Pseudomonas aeruginosa by microbroth dilution method; format: functional; summary of the method: as §1
Bacillus = assay: Antimicrobial activity against Bacillus proteus by microbroth dilution method; format: functional; summary of the method: as §1
Staphylococcus aureus [3] = assay: Antimicrobial activity against Staphylococcus aureus ATCC 25923 by microbroth dilution method; format: functional; summary of the method: as §1
[4] = Antimicrobial activity against Eberthella typhosa by microbroth dilution method; format: functional; summary of the method: as §1
Shigella dysenteriae = assay: Antimicrobial activity against Shigella dysenteriae by microbroth dilution method; format: functional
Candida = assay: Antimicrobial activity against Candida mycoderma by microbroth dilution method; format: functional; summary of the method: as §1
Candida albicans = assay: Antimicrobial activity against Candida albicans by microbroth dilution method; format: functional; summary of the method: as §1

SMILES	MIC (Staphylococcus aureus [1])	logP ([2]; read-out: logP)	MIC (Bacillus subtilis)	MIC (Escherichia coli)	MIC (Micrococcus luteus)	MIC (Pseudomonas aeruginosa)	MIC (Bacillus)	MIC (Staphylococcus aureus [3])	MIC [4]	MIC (Shigella dysenteriae)	MIC (Candida)	MIC (Candida albicans)	logP [2]
ClCc1nc2ccccc2[nH]1	> 512 µg/mL	1.44	> 512 µg/mL	256 µg/mL (≈ 1540 µM)	512 µg/mL (≈ 3070 µM)	> 512 µg/mL	> 512 µg/mL	> 512 µg/mL	512 µg/mL (≈ 3070 µM)	512 µg/mL (≈ 3070 µM)	> 512 µg/mL	512 µg/mL (≈ 3070 µM)	
CCCCCCCCCCCCn1c(CNNC(=O)c2sc(C(=O)NNCc3nc4ccccc4n3CCCCCCCCCCCC)c(C)c2C)nc2ccccc21	8 µg/mL (≈ 9.69 µM)		512 µg/mL (≈ 620 µM)	128 µg/mL (≈ 155 µM)	> 512 µg/mL	128 µg/mL (≈ 155 µM)	> 512 µg/mL	128 µg/mL (≈ 155 µM)	256 µg/mL (≈ 310 µM)	16 µg/mL (≈ 19.4 µM)	64 µg/mL (≈ 77.6 µM)	256 µg/mL (≈ 310 µM)	ND(Insoluble)
CCCCCCCCCCCCCCCCCCn1c(CNNC(=O)c2sc(C(=O)NNCc3nc4ccccc4n3CCCCCCCCCCCCCCCCCC)c(C)c2C)nc2ccccc21	512 µg/mL (≈ 515 µM)		> 512 µg/mL	512 µg/mL (≈ 515 µM)	> 512 µg/mL	512 µg/mL (≈ 515 µM)	> 512 µg/mL	256 µg/mL (≈ 258 µM)	64 µg/mL (≈ 64.4 µM)	512 µg/mL (≈ 515 µM)	256 µg/mL (≈ 258 µM)	> 512 µg/mL	ND(Insoluble)
Cc1c(C(=O)NNCc2nc3ccccc3n2Cc2ccc(Cl)c(Cl)c2)sc(C(=O)NNCc2nc3ccccc3n2Cc2ccc(Cl)c(Cl)c2)c1C	> 512 µg/mL	7.16	512 µg/mL (≈ 635 µM)	512 µg/mL (≈ 635 µM)	> 512 µg/mL	> 512 µg/mL	> 512 µg/mL	32 µg/mL (≈ 39.7 µM)	> 512 µg/mL	> 512 µg/mL	> 512 µg/mL	> 512 µg/mL	
Cc1c(C(=O)NNCc2nc3ccccc3n2Cc2ccc(F)cc2F)sc(C(=O)NNCc2nc3ccccc3n2Cc2ccc(F)cc2F)c1C	128 µg/mL (≈ 173 µM)	4.96	256 µg/mL (≈ 346 µM)	128 µg/mL (≈ 173 µM)	256 µg/mL (≈ 346 µM)	128 µg/mL (≈ 173 µM)	128 µg/mL (≈ 173 µM)	64 µg/mL (≈ 86.4 µM)	128 µg/mL (≈ 173 µM)	256 µg/mL (≈ 346 µM)	256 µg/mL (≈ 346 µM)	64 µg/mL (≈ 86.4 µM)	
Cc1c(C(=O)NNCc2nc3ccccc3n2Cc2ccc(F)cc2)sc(C(=O)NNCc2nc3ccccc3n2Cc2ccc(F)cc2)c1C	128 µg/mL (≈ 182 µM)	5.25	32 µg/mL (≈ 45.4 µM)	32 µg/mL (≈ 45.4 µM)	128 µg/mL (≈ 182 µM)	128 µg/mL (≈ 182 µM)	128 µg/mL (≈ 182 µM)	128 µg/mL (≈ 182 µM)	128 µg/mL (≈ 182 µM)	128 µg/mL (≈ 182 µM)	32 µg/mL (≈ 45.4 µM)	64 µg/mL (≈ 90.8 µM)	
Cc1c(C(=O)NNCc2nc3ccccc3n2Cc2ccc(Cl)cc2)sc(C(=O)NNCc2nc3ccccc3n2Cc2ccc(Cl)cc2)c1C	32 µg/mL (≈ 43.4 µM)	6.19	32 µg/mL (≈ 43.4 µM)	8 µg/mL (≈ 10.8 µM)	16 µg/mL (≈ 21.7 µM)	32 µg/mL (≈ 43.4 µM)	32 µg/mL (≈ 43.4 µM)	32 µg/mL (≈ 43.4 µM)	16 µg/mL (≈ 21.7 µM)	32 µg/mL (≈ 43.4 µM)	32 µg/mL (≈ 43.4 µM)	16 µg/mL (≈ 21.7 µM)	
Cc1c(C(=O)NNCc2nc3ccccc3n2Cc2cccc(Cl)c2)sc(C(=O)NNCc2nc3ccccc3n2Cc2cccc(Cl)c2)c1C	16 µg/mL (≈ 21.7 µM)	6.34	128 µg/mL (≈ 174 µM)	32 µg/mL (≈ 43.4 µM)	32 µg/mL (≈ 43.4 µM)	128 µg/mL (≈ 174 µM)	128 µg/mL (≈ 174 µM)	128 µg/mL (≈ 174 µM)	256 µg/mL (≈ 347 µM)	128 µg/mL (≈ 174 µM)	64 µg/mL (≈ 86.8 µM)	128 µg/mL (≈ 174 µM)	
Cc1c(C(=O)NNCc2nc3ccccc3n2Cc2ccccc2Cl)sc(C(=O)NNCc2nc3ccccc3n2Cc2ccccc2Cl)c1C	16 µg/mL (≈ 21.7 µM)	6.25	32 µg/mL (≈ 43.4 µM)	32 µg/mL (≈ 43.4 µM)	16 µg/mL (≈ 21.7 µM)	64 µg/mL (≈ 86.8 µM)	16 µg/mL (≈ 21.7 µM)	32 µg/mL (≈ 43.4 µM)	128 µg/mL (≈ 174 µM)	32 µg/mL (≈ 43.4 µM)	128 µg/mL (≈ 174 µM)	32 µg/mL (≈ 43.4 µM)	
CCCn1c(CNNC(=O)c2sc(C(=O)NNCc3nc4ccccc4n3CCC)c(C)c2C)nc2ccccc21.Cl	32 µg/mL		256 µg/mL	256 µg/mL	256 µg/mL	32 µg/mL	16 µg/mL	256 µg/mL	4 µg/mL	128 µg/mL	128 µg/mL	32 µg/mL	
CCCCCCCCCCn1c(CNNC(=O)c2sc(C(=O)NNCc3nc4ccccc4n3CCCCCCCCCC)c(C)c2C)nc2ccccc21.Cl	2 µg/mL		2 µg/mL	4 µg/mL	8 µg/mL	16 µg/mL	2 µg/mL	2 µg/mL	4 µg/mL	8 µg/mL	4 µg/mL	8 µg/mL	
